Results reported in ChEMBL document CHEMBL1149024, “Naturally occurring antiacne agents” (1994).
In brackets after ≈: the same amount, converted by molar mass. Activity calls are given as the source filed them. The calls are words filed in the database; no cut-off is given here.

Columns and labels:
[1] = test system: Cutibacterium acnes; test: Antimicrobial activity Propionibacterium acnes ATCC 11827 after 2 days by broth dilution method; type: functional
In short: (§1)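 Serial twofold dilutions in DMF; 30 µl of each added to 3 ml NYG broth (0.8% nutrient broth, 0.5% yeast extract, 0.1% glucose), then inoculated with 30 µl of a two-day-old culture. Incubated 2 days at 37°; growth read as turbidity (OD 660 nm). MIC is the lowest concentration giving complete growth inhibition, determined at least twice.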

[2] = test system: Cutibacterium acnes; test: Antimicrobial activity Propionibacterium acnes ATCC 11827 after 2 days by twofold dilution method in presence of 1000 units of lipase; type: functional; conditions: ATCC 11827, 48 h
[3] = test system: Cutibacterium acnes; test: Antimicrobial activity Propionibacterium acnes ATCC 11827 up to 200 ug/ml after 2 days by broth dilution method; type: functional, organism-based; in short: as §1
[4] = test system: Cutibacterium acnes; test: Antimicrobial activity Propionibacterium acnes ATCC 11827 at 1.56 ug/ml after 3 days by time-kill curve method; type: functional, organism-based
In short: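 P. acnes ATCC 11827, from a two-day-old culture, was inoculated into NYG broth (0.8% nutrient broth, 0.5% yeast extract, 0.1% glucose) containing the compound predissolved in DMF. Initial inoculum was 1 × 10^6 to 5 × 10^6 CFU/ml. Viable counts were taken at 8, 24 and 48 h from serial 10-fold dilutions on Actinomyces agar, incubated anaerobically at 37° for 3 days.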

[5] = test system: Cutibacterium acnes; test: Antimicrobial activity at exponential growth phase of Propionibacterium acnes ATCC 11827 assessed as log units reduction in CFU/ml at 25 ug/ml after 48 hrs by time-kill curve method; type: functional, organism-based
In short: (§2)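 A 30 µl aliquot of two-day-old culture went into 3 ml NYG broth (initial inoculum 1 × 10^6 to 5 × 10^6 CFU/ml). Compound, dissolved in DMF, was added at set times after incubation began. Viable counts were taken 24 and 48 h after addition from serial 10-fold dilutions plated on Actinomyces agar, incubated anaerobically 3 days at 37°.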

[6] = test system: Cutibacterium acnes; test: Antimicrobial activity at lag growth phase of Propionibacterium acnes ATCC 11827 assessed as log units reduction in CFU/ml at 25 ug/ml after 48 hrs by time-kill curve method; type: functional; in short: as §2
[7] = test system: Cutibacterium acnes; test: Antimicrobial activity at exponential growth phase of Propionibacterium acnes ATCC 11827 assessed as log units reduction in CFU/ml at 6.25 ug/ml after 48 hrs by time-kill curve method; type: functional, organism-based
In short: (§3)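 Growth-phase time-kill: P. acnes ATCC 11827 was grown in NYG broth from a 1 × 10^6 to 5 × 10^6 CFU/ml inoculum. The compound (DMF stock) was added after 0, 8 or 32 h of incubation. Viable counts were taken 24 and 48 h after addition by serial 10-fold dilution plating on Actinomyces agar, incubated anaerobically at 37° for 3 days. Reduction is expressed as log CFU/ml.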

[8] = test system: Cutibacterium acnes; test: Antimicrobial activity at exponential growth phase of Propionibacterium acnes ATCC 11827 assessed as log units reduction in CFU/ml at 1.56 ug/ml after 48 hrs by time-kill curve method; type: functional, organism-based; in short: as §3
[9] = Cutibacterium acnes, ATCC 11827, 48 h, read-out: MIC
[10] = Cutibacterium acnes, ATCC 11827, 48 h

Structure (SMILES)	MIC [1, 9] [µg/mL]	further results
CCCCCC(C)O (centres undefined) [2-HEPTANOL]	800 (≈ 6880 µM)	–
C=CC/C=C\C/C=C\CCCCCCCc1cccc(O)c1C(=O)O [ANACARDIC ACID]	0.78 (≈ 2.28 µM)	–
CC(C)c1cccc(=O)c(O)c1 [HINOKITIOL]	12.5 (≈ 76.1 µM)	–
C=C1CCC2CC1C2(C)C (stereo not drawn) [BETA-PINENE]	100 (≈ 734 µM)	–
C=CCc1ccc2c(c1)OCO2 [SAFROLE]	50 (≈ 308 µM)	–
CCCCCCCCCO [NONANOL]	100 (≈ 693 µM)	MBC [1, 10]: 200 µg/mL (≈ 1390 µM)
CCCCCCCCCCC(C)O (centres undefined)	12.5 (≈ 67.1 µM)	–
CCCCCCCCCCCCCCCCO [CETYL ALCOHOL]	0.78 (≈ 3.22 µM)	MBC [1, 10]: 1.56 µg/mL (≈ 6.43 µM)
Cc1cccc(O)c1C(=O)O	200 (≈ 1310 µM)	–
c1ccc2[nH]ccc2c1 [INDOLE]	200 (≈ 1710 µM)	–
CCCCCCCO [1-HEPTANOL]	400 (≈ 3440 µM)	MBC [1, 10]: 800 µg/mL (≈ 6880 µM)
CCCCCCCCCCCCCCO [MYRISTYL ALCOHOL]	1.56 (≈ 7.28 µM)	MBC [1, 10]: 1.56 µg/mL (≈ 7.28 µM)
CC(C)c1c(O)ccc2c1CC[C@H]1C(C)(C)CCC[C@]21C [TOTAROL]	0.39 (≈ 1.36 µM)	–
C=C1[C@H]2CC[C@H](C2)C1(C)C	25 (≈ 184 µM)	–
CCCCCCCCCCCCCCCCC(C)O (centres undefined)	> 800	–
CC[C@H](CC[C@@H](C)[C@H]1CC[C@H]2[C@@H]3CC=C4C[C@@H](O)CC[C@]4(C)[C@H]3CC[C@]12C)C(C)C [BETA-SITOSTEROL]	> 800	–
CC1=CC[C@@H](C(C)(C)O)CC1 [ALPHA-TERPINEOL]	100 (≈ 648 µM)	–
CC(C)c1oc(=O)cc2c1[C@@H](O)[C@H]1OC(=O)[C@@]3(C)[C@@H](O)[C@H]4O[C@H]4[C@@]2(C)[C@@H]13 [NAGILACTONE C]	> 800	–
CCCCCCCCCCCCCCCOC(=O)CCCCCCCCCCC [PENTADECANYLDODECANOATE]	–	MIC [2]: 1.56 µg/mL; Activity [3]: inactive
CCCCCCCCCCCCCCCO	0.78 (≈ 3.41 µM)	Activity [4]: Active; Activity [5]: Active; Activity [6]: >2; MBC [1, 10]: 1.56 µg/mL (≈ 6.83 µM); Activity [7]: inactive; Activity [8]: inactive
CCCC(O)CC (centres undefined) [HEXAN-3-OL]	> 800	–
CCCCCCCCCCCCCCC(C)O (centres undefined)	0.78 (≈ 3.22 µM)	–
CCCCCCO [1-HEXANOL]	> 800	–
CCCCCCCCCCO [DECANOL]	25 (≈ 158 µM)	MBC [1, 10]: 50 µg/mL (≈ 316 µM)
CC(C)=CCC/C(C)=C/CC/C(C)=C/CO [FARNESOL]	6.25 (≈ 28.1 µM)	–
CCCCCC(O)CC (centres undefined) [3-OCTANOL]	400 (≈ 3070 µM)	–

Structure (SMILES)	MIC [1, 9] [µg/mL]	further results
C=CC(C)(O)CC/C=C(\C)CCC=C(C)C (centres undefined) [NEROLIDOL]	25 (≈ 112 µM)	–
CCCCCCCCCCCCCO [TRIDECAN-1-OL]	1.56 (≈ 7.79 µM)	MBC [1, 10]: 3.13 µg/mL (≈ 15.6 µM)
Cn1c(=O)c2c(ncn2C)n(C)c1=O [CAFFEINE]	> 400	–
CCCCCCCCO [OCTANOL]	200 (≈ 1540 µM)	–
CCCCCC/C=C\CCCCCCCc1cccc(O)c1C(=O)O [GINGKOLIC ACID]	0.78 (≈ 2.25 µM)	–
CCCCCCCCc1cccc(O)c1C(=O)O	3.13 (≈ 12.5 µM)	–
CCCCCCCCCCCCc1cccc(O)c1C(=O)O	0.39 (≈ 1.27 µM)	–
CCCCCc1cccc(O)c1C(=O)O	100 (≈ 480 µM)	–
CC1=C[C@@H]2C(=C(C)CC[C@H]2C(C)C)CC1 [(+)-DELTA-CADINENE]	3.13 (≈ 15.3 µM)	–
C/C=C/c1ccc(OC)cc1 [ANETHOLE]	100 (≈ 675 µM)	–
CC(C)[C@H]1OC(=O)C=C2C13O[C@@H]3[C@H]1OC(=O)[C@@]3(C)[C@@H](O)CC[C@@]2(C)[C@@H]13 (some centres undefined) [NAGILACTONE E]	> 800	–
CCCCCCCCCCc1cccc(O)c1C(=O)O	1.56 (≈ 5.6 µM)	–
CCCCCCCCCCCO [UNDECANOL]	12.5 (≈ 72.5 µM)	MBC [1, 10]: 25 µg/mL (≈ 145 µM)
C=CC(C)(O)CCC=C(C)C (centres undefined) [LINALOOL]	200 (≈ 1300 µM)	–
C=C(C)[C@H]1CC=C(C)CC1 [D-LIMONENE]	50 (≈ 367 µM)	–
CC1=CCC(=C(C)C)CC1 [TERPINOLENE]	50 (≈ 367 µM)	–
CCCCCCCCCCCCO [DODECANOL]	3.13 (≈ 16.8 µM)	MBC [1, 10]: 6.25 µg/mL (≈ 33.5 µM)
CC1=CCC(O)(C(C)C)CC1 (centres undefined) [TERPINEOL]	800 (≈ 5190 µM)	–
CC(C)=CCC/C(C)=C/[C@H](O)C/C(C)=C/CC/C(C)=C/CO [CRINITOL]	25 (≈ 81.6 µM)	–
CCCCCCCCCCCCCCCCCCCCO [1-EICOSANOL]	> 800	–
C/C=C/c1ccc2c(c1)OCO2 [ISOSAFROLE]	200 (≈ 1230 µM)	–
CCCCC(O)CC (centres undefined) [3-HEPTANOL]	800 (≈ 6880 µM)	–
CC1(C)CCC[C@]2(C)[C@@H](C=O)C(C=O)=CC[C@@H]12 [POLYGODIAL]	25 (≈ 107 µM)	–
C/C=C/c1cc(OC)c(OC)cc1OC [TRANS-ASARONE]	100 (≈ 480 µM)	–
CCCCCCCCCCCCCCCCCCO [CETOSTEARYL ALCOHOL]	> 800	–
O=C(O)c1ccccc1O [SALICYLIC ACID]	400 (≈ 2900 µM)	–

Structure (SMILES)	MIC [1, 9] [µg/mL]	further results
CCC/C=C\C/C=C\CCCCCCCc1cccc(O)c1C(=O)O	0.78 (≈ 2.26 µM)	–
C=C1CC/C=C(\C)CC[C@@H]2[C@@H]1CC2(C)C [BETA-CARYOPHYLLENE]	6.25 (≈ 30.6 µM)	–
CC(C)CCC[C@@H](C)[C@H]1CC[C@H]2[C@@H]3CC=C4C[C@@H](O)CC[C@]4(C)[C@H]3CC[C@]12C [CHOLESTEROL]	> 800	–
CCCCCCCCCCCCCCCCCO	> 800	–
C=C1[C@H]2CC[C@@H]3[C@H]2C(C)(C)CCC[C@]13C [LONGIFORENE]	6.25 (≈ 30.6 µM)	–
CC12CCC(CC1=O)C2(C)C (centres undefined) [CAMPHOR]	200 (≈ 1310 µM)	–
CC(C)=CCC/C(C)=C/CO [GERANIOL]	400 (≈ 2590 µM)	–
CC1=CCC2C(C1)C2(C)C (centres undefined) [CARENE]	50 (≈ 367 µM)	–
CCCCCCC(O)CC (centres undefined)	200 (≈ 1390 µM)	–
C/C1=C\CC/C(C)=C/CC(C)(C)/C=C/C1 [ALPHA-HUMULONE]	3.13 (≈ 15.3 µM)	–
CCCCCCCC(C)O (centres undefined) [2-NONANOL]	400 (≈ 2770 µM)	–
CC1CCC(C(C)C)C(O)C1 (centres undefined) [MENTHOL]	400 (≈ 2560 µM)	–
CCCCCCC(C)O (centres undefined)	800 (≈ 6140 µM)	–
C=C1[C@@H]2CC[C@@H](C2)C1(C)C [(-)-CAMPHENE]	25 (≈ 184 µM)	–
CCCCCCCCC(C)O (centres undefined) [DECAN-2-OL]	100 (≈ 632 µM)	–
C=CCc1ccc(OC)c(OC)c1 [METHYLEUGENOL]	200 (≈ 1120 µM)	–
Cc1ccc(C(C)C)c(O)c1 [THYMOL]	200 (≈ 1330 µM)	–
CCCCCCCCCCCCCCCCCCCCc1cccc(O)c1C(=O)O	> 800	–
CCCCC(C)O (centres undefined) [2-HEXANOL]	800 (≈ 7830 µM)	–
C=CCc1ccc(O)c(OC)c1 [EUGENOL]	50 (≈ 304 µM)	–
CC1(C)C2CCC1(C)C(O)C2 (centres undefined) [BORNEOL]	200 (≈ 1300 µM)	–
CC(C)C1=CC2=CC[C@@H]3[C@](C)(CCC[C@@]3(C)C(=O)O)[C@H]2CC1 [ABIETIC ACID]	25 (≈ 82.7 µM)	–
CCCCCCCCCCCCCCCc1cccc(O)c1C(=O)O [ANACARDIC ACID]	0.78 (≈ 2.24 µM)	MIC [1]: 0.78 µg/mL (≈ 2.24 µM)
CCCCCCCCCCCCC(C)O (centres undefined)	3.13 (≈ 14.6 µM)	–
CC1=CCC2CC1C2(C)C (stereo not drawn) [ALPHA-PINENE]	25 (≈ 184 µM)	–
CCCCCCCCCCCC(=O)O [DODECANOATE]	50 (≈ 250 µM)	–
